Source: ChEMBL document CHEMBL1143847, “Competitive inhibitors of the CphA metallo-beta-lactamase from Aeromonas hydrophila” (Antimicrob Agents Chemother, 2007)

Columns and labels:
[1] = substrate: C[C@@H](O)[C@H]1C(=O)N2C(C(=O)O)=C(SCCNC=N)C[C@H]12; assay: Activity of Aeromonas hydrophila beta lactamase CphA at pH 9.0
In short: (§1)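 Wild-type CphA kinetics with imipenem as substrate, measured in a mixed buffer adjusted to the stated pH with HCl or NaOH. The buffer held 40 mM sodium acetate, 20 mM each of cacodylate, MOPS, TAPS, CHES and CAPS, and 20 μg/ml BSA. Runs were at 30°C in thermostatted cells. Km and kcat came from initial rates. At pH 10 only kcat/Km was taken, because imipenem hydrolyses spontaneously.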

[2] = substrate: C[C@@H](O)[C@H]1C(=O)N2C(C(=O)O)=C(SCCNC=N)C[C@H]12; assay: Activity of Aeromonas hydrophila beta lactamase CphA at pH 8.0; in short: as §1
[3] = substrate: C[C@@H](O)[C@H]1C(=O)N2C(C(=O)O)=C(SCCNC=N)C[C@H]12; assay: Activity of Aeromonas hydrophila beta lactamase CphA at pH 7.0; in short: as §1

B1: Beta-lactamase (Aeromonas hydrophila), Q44079 (protein)
chain: MMKGWMKCGLAGAVVLMASFWGGSVRAAGMSLTQVSGPVYVVEDNYYVQENSMVYFGAKGVTVVGATWTPDTARELHKLIKRVSRQPVLEVINTNYHTDRAGGNAYWKSIGAKVVSTRQTRDLMKSDWAEIVAFTRKGLPEYPDLPLVLPNVVHEGDFTLQEGKLRAFYAGPAHTPDGIFVYFPDQQVLYGNCILKEKLGNLSFADVKAYPRTLERLKAMKLPIKTVVGGHDSPLHGPELIDHYEALIKAAPQS
B1 gave a Km [1] of 63 µM, a kcat [1] of 49 s⁻¹ and a Km [2] of 83 µM. The kcat [2] was 140 s⁻¹, the Km [3] was 120 µM and the kcat [3] was 210 s⁻¹.
